# Measured values as given in ChEMBL document CHEMBL1133419, “Design, synthesis and biological evaluation of 3-amino-3-phenylpropionamide derivatives as novel mu opioid receptor ligands” (Bioorg Med Chem Lett, 2000).
# pKi: −log10 of the molar value.
# Columns and labels:
# Mu-type opioid receptor = Mu-type opioid receptor (Rattus norvegicus, UniProt P33535); test: Inhibition of [3H]DAMGO binding to rat Opioid receptor mu 1
# In short: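 Rat brain crude membranes (homogenized in 50 mM Tris HCl pH 7.4, kept on ice) incubated with 1.5 nM [3H]DAMGO for 90 min at 22 °C. Nonspecific binding defined with naltrexone. Terminated by rapid filtration, bound radioactivity counted by scintillation. Mean of at least three independent assays.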
# [1] = molecular target: Delta-type opioid receptor (Homo sapiens, UniProt P41143); test: Inhibition of [3H]naltrindole binding to human Opioid receptor delta 1 in CHO cells; format: cell-based
# In short: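 Membranes from CHO cells expressing human delta opioid receptor (homogenized in 50 mM Tris HCl pH 7.4, 1 mM EGTA; stored frozen at 0.8 mg/mL) incubated with 0.5 nM [3H]naltrindole, 90 min at 37 °C. Nonspecific binding defined with unlabelled naltrindole. Filtration, scintillation counting; mean of at least three independent assays.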
# [2] = molecular target: Kappa-type opioid receptor (Homo sapiens, UniProt P41145); test: biochemical; format: cell-based, HEK293
# Sequence of Kappa-type opioid receptor (P41145 whole entry): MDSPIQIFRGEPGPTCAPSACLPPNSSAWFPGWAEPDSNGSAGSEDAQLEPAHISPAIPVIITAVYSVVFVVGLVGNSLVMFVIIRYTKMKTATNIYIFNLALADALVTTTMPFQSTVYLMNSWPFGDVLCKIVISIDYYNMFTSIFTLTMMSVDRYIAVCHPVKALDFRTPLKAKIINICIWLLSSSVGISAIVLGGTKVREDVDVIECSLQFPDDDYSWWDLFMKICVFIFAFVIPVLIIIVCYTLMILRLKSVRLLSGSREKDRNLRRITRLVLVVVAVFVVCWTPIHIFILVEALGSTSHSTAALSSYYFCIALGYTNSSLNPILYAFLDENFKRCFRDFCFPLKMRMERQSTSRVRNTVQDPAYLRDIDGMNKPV
# Sequence of Mu-type opioid receptor (P33535 whole entry): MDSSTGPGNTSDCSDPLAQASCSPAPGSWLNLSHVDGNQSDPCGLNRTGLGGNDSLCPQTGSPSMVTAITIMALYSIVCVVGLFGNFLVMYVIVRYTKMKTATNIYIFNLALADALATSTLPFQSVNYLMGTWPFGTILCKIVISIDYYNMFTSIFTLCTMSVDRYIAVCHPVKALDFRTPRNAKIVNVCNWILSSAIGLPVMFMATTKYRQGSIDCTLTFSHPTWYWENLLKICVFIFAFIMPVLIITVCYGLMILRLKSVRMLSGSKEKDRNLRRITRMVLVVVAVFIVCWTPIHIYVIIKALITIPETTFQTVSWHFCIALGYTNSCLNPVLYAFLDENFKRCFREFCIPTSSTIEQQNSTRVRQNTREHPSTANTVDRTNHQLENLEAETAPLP
# Sequence of Delta-type opioid receptor (P41143 whole entry): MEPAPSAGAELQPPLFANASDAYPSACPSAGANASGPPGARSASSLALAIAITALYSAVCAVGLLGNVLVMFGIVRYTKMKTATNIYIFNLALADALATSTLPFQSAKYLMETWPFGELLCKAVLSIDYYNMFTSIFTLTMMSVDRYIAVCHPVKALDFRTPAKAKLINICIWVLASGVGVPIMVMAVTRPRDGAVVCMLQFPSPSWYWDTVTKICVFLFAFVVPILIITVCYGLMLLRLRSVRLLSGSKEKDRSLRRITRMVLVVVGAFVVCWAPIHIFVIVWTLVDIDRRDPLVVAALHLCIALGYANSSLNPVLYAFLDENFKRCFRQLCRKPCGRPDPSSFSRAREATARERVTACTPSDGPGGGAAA
SMILES,pKi (Mu-type opioid receptor),pKi [1],pKi [2]
CNC(c1cccc(O)c1)C(C)(C)C(=O)NCc1ccccc1 (stereo not drawn),8.06,< 5.00,8.30
CNC(c1ccccc1)C(C)(C)C(=O)NCCc1ccccc1 (stereo not drawn),7.89,< 5.00,7.31
CNC(c1ccccc1)C(C)(C)C(=O)NCC1CCCCC1 (stereo not drawn),7.07,< 5.00,8.92
CNC(c1ccccc1)C(C)(C)C(=O)NCc1ccccc1 (stereo not drawn),7.02,< 5.00,6.33
CNC(c1cccc(O)c1)C(C)(C)C(=O)NCCc1ccccc1 (stereo not drawn),8.85,6.75,8.20
CCCCN(C)C(c1cccc(O)c1)C(C)(C)C(=O)NCCc1ccccc1 (stereo not drawn),7.59,< 5.00,7.12
CNC(c1cccc(O)c1)C(C)(C)C(=O)NCc1cccc2ccccc12 (stereo not drawn),8.85,6.79,8.89
CNC(c1cccc(O)c1)C(C)(C)C(=O)NCC1CC1 (stereo not drawn),6.44,6.11,7.12
CNC(c1cccc(O)c1)C(C)(C)C(=O)NCC1CCCCC1 (stereo not drawn),8.36,6.06,8.24
CNC(c1cccc(O)c1)C(C)(C)C(=O)NCCCc1ccccc1 (stereo not drawn),7.92,< 5.00,8.44
CN(CC1CC1)C(c1cccc(O)c1)C(C)(C)C(=O)NCCc1ccccc1 (stereo not drawn),7.55,6.15,8.54
